Data set [1] deals with T1, Human immunodeficiency virus type 1 integrase (Human immunodeficiency virus 1, UniProt Q7ZJM1).
The target in data set [2] is T1, Human immunodeficiency virus type 1 integrase. The source holds these as a separate data set.
Data set [3] concerns Human immunodeficiency virus 1. The data set is described as follows: Antiviral activity against HIV-1 3B infected in human HeLa-CD4-LTR-beta-gal cells assessed as inhibition of viral replication by SpectraMax GEMINI-XS plate reader analysis. Format: functional, organism-based. The conditions noted are these: Human immunodeficiency virus 1, 3B. In outline: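 HeLa-CD4-LTR-β-gal cells kept in DMEM, 10% serum, 0.5 mg/mL G418; seeded 10000 cells/well the day before. Drug 3-fold serially diluted over six points on cells (top 50 μM), then fresh medium or concentrated HIV-1(IIIB) supernatant added.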

For data set [4], the target named is Human immunodeficiency virus type 1 reverse transcriptase (Human immunodeficiency virus 1, UniProt Q72547). Description: Inhibition of RNase H function of HIV1 reverse transcriptase using DNA/RNA hybrid as substrate by fluorescence spectrometer analysis.
In data set [5] the target is Human immunodeficiency virus type 1 reverse transcriptase (Human immunodeficiency virus 1) (UniProt Q72547). The data set is described as follows: Inhibition of RNase H function of HIV1 reverse transcriptase using DNA/RNA hybrid as substrate at 10 uM by fluorescence spectrometer analysis. Summed up:
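RNase H activity of HIV-1 RT was measured with an RNA/DNA hybrid substrate at 250 nM final, with 150–800 ng RT, in 50 mM Tris-HCl pH 8.0, 60 mM KCl, 10 mM MgCl2 and 1% DMSO, against DMSO-only wells. Fluorescence (ex 485/em 520 nm) was read each minute over 10 min at 37 °C. Percent inhibition at 10 μM = 100(v0−vi)/v0 from initial rates, run in triplicate.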

Data set [6] relates to HeLa. Description: Cytotoxicity against human HeLa-CD4-LTR-beta-gal cells after 24 hrs by ATPlite reagent based luminescence analysis. Format: cell-based. (In ATP-based viability assays light output follows the ATP content of the culture.)
A short description of data set [7]: Selectivity index, ratio of CC50 for human HeLa-CD4-LTR-beta-gal cells to EC50 for HIV-1 3B infected in human HeLa-CD4-LTR-beta-gal cells. Format: toxicity. The conditions noted are these: read-out: Ratio CC50/EC50.

T1 sequence (Q7ZJM1 whole entry): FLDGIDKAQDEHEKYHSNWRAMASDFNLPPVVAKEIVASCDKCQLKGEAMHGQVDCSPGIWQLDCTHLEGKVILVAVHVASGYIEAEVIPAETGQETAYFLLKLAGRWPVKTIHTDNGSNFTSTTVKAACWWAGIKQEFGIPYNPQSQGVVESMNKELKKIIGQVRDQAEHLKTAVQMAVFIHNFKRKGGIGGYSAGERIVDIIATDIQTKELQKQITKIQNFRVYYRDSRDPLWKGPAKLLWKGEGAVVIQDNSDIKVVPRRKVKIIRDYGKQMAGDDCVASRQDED

In general, IC50 refers to the point on the concentration scale where inhibition reaches its midpoint. High values mean weaker potency, low ones greater potency. Broadly, the EC50 is the concentration that produces a half-maximal response. Turning to `O=C(O)/C(O)=C/C(=O)c1cn(Cc2ccc(O)cc2)c2ccccc2c1=O`, the figures for the IC50 in data set [1], in data set [2] and in data set [4] were more than 37 µM, 0.45 µM and 9.5 µM, respectively. Moreover, the concentration giving a half-maximal response (EC50) in data set [3] is more than 50 µM.

As a reminder, the inhibition is how much of the control response was suppressed. `O=C(O)/C(O)=C/C(=O)c1cn(Cc2cc(F)cc(F)c2)c2ccccc2c1=O` displayed an inhibition in data set [5] of 30%. In addition, the IC50 in data set [2] was 0.22 µM; in data set [4] it was more than 50 µM. Moreover, the EC50 in data set [3] was more than 50 µM.

The molecule `CCOC(=O)/C(O)=C/C(=O)c1cn(Cc2ccc(C)cc2C)c2ccccc2c1=O` yielded an inhibition in data set [5] of 33%. Also, the values for the IC50 in data set [2] and in data set [4] were more than 111 µM and more than 50 µM, respectively. Also, the EC50 in data set [3] was more than 50 µM.

Consider `O=C(O)/C(O)=C/C(=O)c1cn(Cc2ccc([N+](=O)[O-])cc2)c2ccccc2c1=O`, for which the IC50 in data set [1] was 27 µM; in data set [2], 0.64 µM; in data set [4], 47 µM. For the same molecule, the EC50 in data set [3] is more than 50 µM.

For `O=C(O)/C(O)=C/C(=O)c1cn(Cc2ccc(Cl)cc2Cl)c2ccccc2c1=O`, the 50% inhibitory concentration (IC50) in data set [2] is 2.3 µM; in data set [4], 44.7 µM. For the same molecule, in data set [3], the EC50 is more than 50 µM.

The CC50 is the concentration that lowers cell viability or growth by half. Lower therefore signals greater toxicity to the cells. `COc1ccccc1Cn1cc(C(=O)/C=C(\O)C(=O)O)c(=O)c2ccccc21`: the IC50 is more than 4.1 µM in data set [1], 0.038 µM in data set [2] and 16.3 µM in data set [4]. This molecule showed a CC50 in data set [6] of more than 50 µM. Besides, in data set [7], the selectivity ratio is more than 5.4. Further, the EC50 in data set [3] amounted to 9.3 µM.

Turning to `O=C(O)/C(O)=C/C(=O)c1cn(Cc2c(F)cccc2F)c2ccccc2c1=O` [RDS-1984], the IC50 in data set [1] was 0.7 µM; in data set [2], 0.019 µM; in data set [4], 10.8 µM. For the same molecule, the CC50 in data set [6] is more than 50 µM. In addition, the selectivity ratio in data set [7] was more than 6.2. The EC50 in data set [3] worked out at 8.1 µM.

Molecule `O=C(O)/C(O)=C/C(=O)c1cn(Cc2ccc(Cl)cc2)c2ccccc2c1=O` gave an inhibition in data set [5] of 56.2%. Further, the IC50 in data set [1] is 22 µM; in data set [2], 0.54 µM; in data set [4], more than 50 µM. The CC50 in data set [6] was more than 50 µM. Also, the selectivity ratio in data set [7] is more than 57.5. Besides, in data set [3], the concentration giving a half-maximal response (EC50) was 0.87 µM.

Consider `O=C(O)/C(O)=C/C(=O)c1cn(Cc2ccccc2F)c2cc(Cl)ccc2c1=O`, for which the CC50 in data set [6] was more than 50 µM. Moreover, the selectivity ratio in data set [7] was more than 2.9. Besides, the EC50 in data set [3] worked out at 17 µM. The IC50 in data set [4] turned out to be 22.6 µM.

In the case of `CCOC(=O)/C(O)=C/C(=O)c1cn(Cc2c(Cl)cccc2Cl)c2ccccc2c1=O`, the inhibition in data set [5] worked out at 55%. Further, the CC50 in data set [6] was more than 50 µM. In addition, the IC50 in data set [2] is 32 µM; in data set [4], more than 50 µM. In addition, the selectivity ratio in data set [7] is more than 1.7. Moreover, the concentration for a half-maximal effect (EC50) in data set [3] came to 30.2 µM.

In data set [5], `O=C(O)/C(O)=C/C(=O)c1cn(Cc2c(Cl)cccc2Cl)c2ccccc2c1=O` yielded an inhibition of 86.3%. The IC50 in data set [2] turned out to be 0.27 µM; in data set [4] it was 10 µM. The EC50 in data set [3] is more than 50 µM.

For the molecule `O=C(O)/C(O)=C/C(=O)c1cn(Cc2ccc(F)c(F)c2)c2ccccc2c1=O`, the inhibition in data set [5] stood at 44%. Moreover, the CC50 in data set [6] is more than 50 µM. Moreover, the IC50 in data set [2] is 0.11 µM; in data set [4], more than 50 µM. For the same molecule, the selectivity ratio in data set [7] was more than 3.1. For the same molecule, the EC50 in data set [3] worked out at 16.2 µM.

For `Cc1ccc(Cn2cc(C(=O)/C=C(\O)C(=O)O)c(=O)c3ccccc32)c(C)c1`, the figures for the half-inhibitory concentration (IC50) in data set [2] and in data set [4] were 7 µM and 19.6 µM, respectively. The EC50 in data set [3] was more than 50 µM.

`O=C(O)/C(O)=C/C(=O)c1cn(Cc2ccccc2F)c2ccccc2c1=O`: the inhibition in data set [5] turned out to be 45.1%. Besides, the IC50 in data set [1] is 1.2 µM; in data set [2], 0.016 µM; in data set [4], more than 50 µM. In addition, the CC50 in data set [6] is more than 50 µM. The selectivity ratio in data set [7] was more than 19.2. The EC50 in data set [3] turned out to be 2.6 µM.

Consider `O=C(O)/C(O)=C/C(=O)c1cn(Cc2ccccc2F)c2c(Cl)cccc2c1=O`, for which, in data set [5], the inhibition was 45%. In addition, the IC50 in data set [1] was 20.5 µM; in data set [2], 0.13 µM; in data set [4] it was more than 50 µM. The EC50 in data set [3] is more than 50 µM.

On to `O=C(O)/C(O)=C/C(=O)c1cn(Cc2cc(F)ccc2F)c2ccccc2c1=O`, for which the inhibition in data set [5] is 37%. Besides, the IC50 is 3.2 µM in data set [2] and more than 50 µM in data set [4]. Moreover, the concentration giving a half-maximal response (EC50) in data set [3] was more than 50 µM.

With `CCOC(=O)/C(O)=C/C(=O)c1cn(Cc2ccc(Cl)cc2Cl)c2ccccc2c1=O`, the inhibition in data set [5] amounted to 51%. The IC50 is more than 111 µM in data set [2] and more than 50 µM in data set [4]. The EC50 in data set [3] was more than 50 µM.

On to `Cc1cc(C)cc(Cn2cc(C(=O)/C=C(\O)C(=O)O)c(=O)c3ccccc32)c1`, for which the figures for the half-inhibitory concentration (IC50) in data set [2] and in data set [4] were 0.05 µM and 37.8 µM, respectively. In data set [3], the EC50 is more than 50 µM.

In turn, `COc1ccc(Cn2cc(C(=O)/C=C(\O)C(=O)O)c(=O)c3ccccc32)cc1` showed an inhibition in data set [5] of 45.8%. In addition, the IC50 in data set [1] was 28 µM; in data set [2] it was 0.51 µM; in data set [4] it was more than 50 µM. For the same molecule, the EC50 in data set [3] was more than 50 µM.

As to `O=C(O)/C(O)=C/C(=O)c1cn(Cc2ccc(F)cc2F)c2ccccc2c1=O`, in data set [6], the CC50 was more than 50 µM. Also, the IC50 in data set [2] came to 0.01 µM; in data set [4], 35.9 µM. For the same molecule, the selectivity ratio in data set [7] was more than 3.6. Moreover, the EC50 in data set [3] turned out to be 13.8 µM.

For `CCOC(=O)/C(O)=C/C(=O)c1cn(Cc2cccc(Cl)c2F)c2ccccc2c1=O`, in data set [5], the inhibition is 21%. Moreover, the IC50 in data set [1] and in data set [2] was 1.08 µM throughout. This molecule showed a CC50 in data set [6] of more than 50 µM. Also, the selectivity ratio in data set [7] is more than 5. The EC50 in data set [3] is 10 µM.

Source of the values: ChEMBL document CHEMBL3580569, “N-Substituted Quinolinonyl Diketo Acid Derivatives as HIV Integrase Strand Transfer Inhibitors and Their Activity against RNase H Function of Reverse Transcriptase” (J Med Chem, 2015).
